A short description of series [1]: Cytotoxicity in the HCoV 229E CPE assay. Type of series: cell-based. The note with it: human, MRC5 cells, not infected. A digest of the protocol: (§1)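 Uninfected MRC5 human fetal lung fibroblasts seeded at 20,000 cells/well; test compound in cell assay medium as 3-fold serial dilutions to 8 concentrations, duplicate wells. Untreated cell controls run in parallel. Cytotoxicity expressed as percentage viability, with CC50 derived from this.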

The nature of series [2]: Cytotoxicity in the HCoV 229E qPCR assay. Type of series: cell-based. The note with it: human, MRC5 cells, not infected. A digest of the protocol:
as §1
For orientation: Real-time PCR tracks product formation cycle by cycle.

A further series has as its system HCoV 229E. Description: HCoV 229E qPCR assay in MRC5 cells. The settings on record: read-out: HCoV 229E qPCR assay EC50, 200 TCID50, 2 days, viral RNA. The format is cell-based, human coronavirus 229E. A digest of the protocol: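 MRC5 human fetal lung fibroblasts seeded at 20,000 cells/well received test compound (3-fold serial dilutions to 8 concentrations, duplicate wells) in cell assay medium and were infected with 200 TCID50 HCoV 229E. Viral RNA was quantified by qPCR following a previously published protocol. Uninfected untreated and infected untreated controls ran in parallel. Percentage inhibition was recorded; EC50 is the concentration giving 50% of maximal effect.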

The conditions of series [3]: a patient with MS; cited from earlier work.
Series [4] concerns COVID-19-related lethality. The settings on record: meta-regression, patients with MS and COVID-19, N = 5634, P = 0.035; cited from earlier work.

The text below walks through data of PMC9682045 (Biochemistry and Biophysics Reports, 2022).

pEC50: −log10 of the molar value. Where “and” joins values, the source holds several entries; their conditions need not be identical. Equal entries are not always repeated. Where only a bound is given, the exact number is not on record here.

One may read the CC50 as the concentration that lowers cell viability or growth by half. Lower therefore signals harm at low concentration. One may read the pEC50 as the EC50 on a negative log10 scale, so that one unit is a factor of ten.

With `Cc1oncc1C(=O)Nc1ccc(C(F)(F)F)cc1` [Leflunomide, leflunomide], the CC50 at 3 days in series [1] was > 100 µM. For the same compound, the CC50 at 2 days in series [2] was > 100 µM.
For the compound `CCC(CC)COC(=O)[C@H](C)N[P@](=O)(OC[C@H]1O[C@@](C#N)(c2ccc3c(N)ncnn23)[C@H](O)[C@@H]1O)Oc1ccccc1` [Remdesivir (blinded), remdesivir], the CC50 at 3 days in series [1] was > 100 µM. For the same compound, the pEC50 in the series with HCoV 229E is > 7.34. Moreover, the CC50 at 2 days in series [2] is > 100 µM.
As for `C/C(O)=C(\C#N)C(=O)Nc1ccc(C(F)(F)F)cc1` [Teriflunomide, teriflunomide], the plasma concentration in series [3] is 130 μM and 35 mg/L. In addition, the “protective effect on COVID-19-related lethality (β)” value in series [4] is −0.11. In addition, the CC50 at 3 days in series [1] is > 100 µM. Also, the CC50 at 2 days in series [2] is > 100 µM.
